Data as given in paper PMC11455621 (Structure (London, England : 1993), 2024).
Changes are numbered by the printed parent chain. Blank lines part the entries; values can stand above or below the compound they belong to.

Tests used:
[1] = biological target: human Fructosamine-3-kinase (HsFN3K) (human) (UniProt Q9H479); assay: SEC
[2] = biological target: human Fructosamine-3-kinase (HsFN3K) (human) (UniProt Q9H479); assay: intact protein LC-MS
[3] = biological target: T1, HsFN3K WT (Homo sapiens, UniProt Q9H479); assay: Direct substrate phosphorylation assay; format: biochemical; conditions: glycated lysozyme 2mg/mL, 1 hour at 25°C (Figure S6D)
T1 sequence (Q9H479 1-309): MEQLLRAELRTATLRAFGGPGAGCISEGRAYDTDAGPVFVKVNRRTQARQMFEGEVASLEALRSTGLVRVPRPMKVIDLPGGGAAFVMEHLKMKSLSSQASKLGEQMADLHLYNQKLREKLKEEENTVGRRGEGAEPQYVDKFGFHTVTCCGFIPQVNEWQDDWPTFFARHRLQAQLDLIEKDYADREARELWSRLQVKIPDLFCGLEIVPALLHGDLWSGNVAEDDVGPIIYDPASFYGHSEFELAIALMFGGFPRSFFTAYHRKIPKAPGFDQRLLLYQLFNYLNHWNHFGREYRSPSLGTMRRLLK
Outline: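 Lysozyme glycated with ribose or glucose (1:1 molar, 3 or 28 days, 50°C). Reaction: 10 or 20 μM FN3K, 2 mg/mL glycated lysozyme, 5 mM HEPES pH 7, 5 mM MgCl2, 100 μM ATP, 1 h at 25°C. Quenched in Laemmli dye, run on SDS-PAGE, fixed in methanol/acetic acid. Stained with Pro-Q Diamond, destained in acetonitrile/sodium acetate pH 4, imaged at 602 nm […]. Coomassie restain for loading.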

[4] = biological target: T2, HsFN3K (Homo sapiens, UniProt Q9H479); assay: Differential scanning fluorimetry; format: binding; conditions: DSF; for Tm increase versus HsFN3K alone: single ligand 250 μM
T2 sequence (Q9H479 1-309): T1 sequence (Q9H479 1-309)

[5] = biological target: T3, HsFN3K H288A (Homo sapiens, UniProt Q9H479, H288A); assay: Differential scanning fluorimetry; format: binding; conditions: DSF
T3 sequence (Q9H479 1-309 H288A): T1 sequence (Q9H479 1-309) with H288A

[6] = biological target: T3, HsFN3K H288A; assay: ADP-Glo kinase kinetics, HsFN3K H288A; format: biochemical; conditions: H288A mutant vs WT HsFN3K
Outline: (§1)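 E. coli BL21(DE3)-expressed human FN3K, MBP-His6 tag removed by TEV, at 0.5 μM. Reaction: 200 μM ATP, 10 mM MgCl2, 0–100 μM DMF, room temperature. Time points quenched with ADP-Glo reagent (40 min), then detection reagent (40 min). Luminescence converted to ADP by ATP-to-ADP conversion curves. v0 taken from the linear slope, then Michaelis–Menten fit. SEM from ≥2 independent experiments.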

[7] = biological target: T4, HsFN3K D217A (Homo sapiens, UniProt Q9H479, D217A); assay: Differential scanning fluorimetry; format: binding; conditions: DSF
T4 sequence (Q9H479 1-309 D217A): T1 sequence (Q9H479 1-309) with D217A

[8] = biological target: T5, HsFN3K D234A (Homo sapiens, UniProt Q9H479, D234A); assay: Differential scanning fluorimetry; format: binding; conditions: DSF
T5 sequence (Q9H479 1-309 D234A): T1 sequence (Q9H479 1-309) with D234A

[9] = biological target: T6, HsFN3K H291A (Homo sapiens, UniProt Q9H479, H291A); assay: Differential scanning fluorimetry; format: binding; conditions: DSF
T6 sequence (Q9H479 1-309 H291A): T1 sequence (Q9H479 1-309) with H291A

[10] = biological target: T4, HsFN3K D217A; assay: Microscale thermophoresis; format: binding
[11] = biological target: T2, HsFN3K; assay: Microscale thermophoresis; format: binding; conditions: MST
[12] = biological target: T6, HsFN3K H291A; assay: ADP-Glo kinase kinetics, HsFN3K H291A; format: biochemical; conditions: H291A mutant vs WT HsFN3K
Outline: as §1

[13] = biological target: T5, HsFN3K D234A; assay: Microscale thermophoresis; format: binding; conditions: MST
[14] = biological target: T7, HsFN3K W219A (Homo sapiens, UniProt Q9H479, W219A); assay: Differential scanning fluorimetry; format: binding; conditions: DSF
T7 sequence (Q9H479 1-309 W219A): T1 sequence (Q9H479 1-309) with W219A

Compound: O=C(CN1CCOCC1)[C@@H](O)[C@H](O)[C@H](O)CO [DMF, 1-Deoxy-1-morpholino-fructose]
substrate (DMF) engagement in presence of AMP-PNP ([4]; HsFN3K WT, AMP-PNP instead of ATP (Figure S7)): prevented substrate engagement
melting temperature (Tm) with both ATP and DMF ([4]; HsFN3K WT, ATP+DMF 250 μM): 65.2 ± 0.6 °C
Tm shift of ATP and DMF compared to ATP alone ([4]; HsFN3K WT, DMF added with ATP): ~ 2 °C
Tm increase versus HsFN3K alone ([4]; HsFN3K WT): did not alter the Tm
Tm shift on DMF binding [5]: 0.6 °C
increase of Km for DMF versus wildtype [6]: 3 fold
ligand binding by Tm shift [7]: lost binding to DMF
Tm shift in the presence of ATP or DMF individually or together [8]: no observable Tm shift
Tm shift on DMF binding [9]: 3.6 °C
binding of DMF ([10]; MST): lost the ability to bind DMF
binding of DMF in the absence of ATP ([11]; HsFN3K WT, absence of ATP): did not bind DMF
increase of Km for DMF versus wildtype [12]: 3.5 fold
binding of ATP and DMF [13]: impaired binding
ligand binding by Tm shift [14]: did not bind DMF

Compound: Nc1ncnc2c1ncn2[C@@H]1O[C@H](COP(=O)(O)OP(=O)(O)OP(=O)([O-])[O-])[C@@H](O)[C@H]1O.[Na+].[Na+] [ATP, Adenosine-5-triphosphate disodium salt]
melting temperature (Tm) with ligand ([4]; HsFN3K WT, ligand 250 μM, apo Tm 56.9 ± 0.7°C): 63.2 ± 0.5 °C
Tm increase versus HsFN3K alone ([4]; HsFN3K WT): ~ 6 °C
ATP binding [5]: retained the ability to bind ATP
ligand binding by Tm shift [7]: retained the ability to bind ATP
Tm shift in the presence of ATP or DMF individually or together [8]: no observable Tm shift
ATP binding [9]: retained the ability to bind ATP
Kd ([10]; read-out: binding affinity (KD) for ATP, MST): 3.5 ± 2.3 µM
Kd ([11]; read-out: binding affinity (KD) for ATP, fluorescently labeled HsFN3K WT, 25°C): 3.9 ± 3.4 µM
binding of ATP and DMF [13]: impaired binding
ligand binding by Tm shift [14]: retained the ability to bind ATP

Compound: Nc1ncnc2c1ncn2[C@@H]1O[C@H](COP(=O)(O)OP(=O)(O)NP(=O)(O)O)[C@@H](O)[C@H]1O [AMP-PNP, adenylyl-imidodiphosphate]
binding of ATP mimetic ([4]; HsFN3K WT (Figure S7)): readily bound to HsFN3K

More lines, now with the values ahead:

stoichiometry N [1]: 2
stoichiometry N [2]: 2
Compound: human Fructosamine-3-kinase (HsFN3K) (from UniProt Q9H479 1-309) (enzyme)

substrate phosphorylation [3]: able to phosphorylate
Compound: glycated lysozyme: crystallization grade lysozyme incubated with ribose or glucose; protein substrate of FN3K
